According to ChEMBL document CHEMBL5356993, “Novel pyrazolo[3,4-d]pyrimidine derivatives: design, synthesis, anticancer evaluation, VEGFR-2 inhibition, and antiangiogenic activity” (RSC Med Chem, 2023):

Legend:
[1] = test system: OVCAR-5; test: Antiproliferative activity against human OVCAR-5 cells assessed as cell growth inhibition at 10 uM incubated for 48 hrs by SRB assay relative to control; type: functional; details: read-out: GI
Procedure, shortened: (§1)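 Cells plated in 96-well plates at […] cells/well and preincubated 24 h at 37 °C, 5% CO2. Time-zero plates were TCA-fixed. Compound was diluted in medium with 50 µg/mL gentamicin and cells exposed for 48 h. Adherent cells fixed with 10% final TCA; suspension cells with 16% final TCA. Plates stained with 0.4% SRB in 1% acetic acid, dye solubilized in 10 mM Trizma, absorbance read at 515 nm. Percent growth calculated against time-zero and control.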

[2] = test system: NCI-H522; test: Antiproliferative activity against human NCI-H522 cells assessed as cell growth inhibition at 10 uM incubated for 48 hrs by SRB assay relative to control; type: functional; details: read-out: GI; procedure, shortened: as §1
[3] = test system: HT-29; test: Antiproliferative activity against human HT-29 cells assessed as cell growth inhibition at 10 uM incubated for 48 hrs by SRB assay relative to control; type: functional; details: read-out: GI; procedure, shortened: as §1
[4] = test system: KM12; test: Antiproliferative activity against human KM12 cells assessed as cell growth inhibition at 10 uM incubated for 48 hrs by SRB assay relative to control; type: functional; details: read-out: GI; procedure, shortened: as §1
[5] = test system: SW-620; test: Antiproliferative activity against human SW620 cells assessed as cell growth inhibition at 10 uM incubated for 48 hrs by SRB assay relative to control; type: functional; details: read-out: GI
Procedure, shortened: (§2)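 Cells pre-incubated 24 h at 37°C, 5% CO2, then exposed to compound (DMSO stock diluted in medium with 50 µg/mL gentamicin) for 48 h. Adherent cells fixed with cold TCA (final 10%, 60 min, 4°C); suspension cells fixed with 16% TCA final. Stained with 0.4% SRB in 1% acetic acid for 10 min, dye solubilized in 10 mM Trizma base, absorbance read at 515 nm. Growth calculated against time-zero and untreated control plates.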

[6] = test system: SF-295; test: Antiproliferative activity against human SF-295 cells assessed as cell growth inhibition at 10 uM incubated for 48 hrs by SRB assay relative to control; type: functional; details: read-out: GI; procedure, shortened: as §1
[7] = test system: SF-539; test: Antiproliferative activity against human SF-539 cells assessed as cell growth inhibition at 10 uM incubated for 48 hrs by SRB assay relative to control; type: functional; details: read-out: GI; procedure, shortened: as §1
[8] = test system: U-251; test: Antiproliferative activity against human U-251 cells assessed as cell growth inhibition at 10 uM incubated for 48 hrs by SRB assay relative to control; type: functional; details: read-out: GI; procedure, shortened: as §2
[9] = test system: M14; test: Antiproliferative activity against human M14 cells assessed as cell growth inhibition at 10 uM incubated for 48 hrs by SRB assay relative to control; type: functional; details: read-out: GI; procedure, shortened: as §1
[10] = test system: SK-MEL-2; test: Antiproliferative activity against human SK-MEL-2 cells assessed as cell growth inhibition at 10 uM incubated for 48 hrs by SRB assay relative to control; type: functional; details: read-out: GI; procedure, shortened: as §1
[11] = test system: SK-MEL-28; test: Antiproliferative activity against human SK-MEL-28 cells assessed as cell growth inhibition at 10 uM incubated for 48 hrs by SRB assay relative to control; type: functional; details: read-out: GI; procedure, shortened: as §1
[12] = test system: SK-MEL-5; test: Antiproliferative activity against human SK-MEL-5 cells assessed as cell growth inhibition at 10 uM incubated for 48 hrs by SRB assay relative to control; type: functional; details: read-out: GI; procedure, shortened: as §1
[13] = test system: UACC-257; test: Antiproliferative activity against human UACC-257 cells assessed as cell growth inhibition at 10 uM incubated for 48 hrs by SRB assay relative to control; type: functional; details: read-out: GI; procedure, shortened: as §2
[14] = test system: OVCAR-3; test: Antiproliferative activity against human OVCAR-3 cells assessed as cell growth inhibition at 10 uM incubated for 48 hrs by SRB assay relative to control; type: functional; details: read-out: GI; procedure, shortened: as §1
[15] = test system: SK-OV-3; test: Antiproliferative activity against human SK-OV-3 cells assessed as cell growth inhibition at 10 uM incubated for 48 hrs by SRB assay relative to control; type: functional; details: read-out: GI; procedure, shortened: as §1
[16] = test system: A498; test: Antiproliferative activity against human A498 cells assessed as cell growth inhibition at 10 uM incubated for 48 hrs by SRB assay relative to control; type: functional; details: read-out: GI; procedure, shortened: as §1
[17] = test system: RXF 393; test: Antiproliferative activity against human RXF 393 cells assessed as cell growth inhibition at 10 uM incubated for 48 hrs by SRB assay relative to control; type: functional; details: read-out: GI; procedure, shortened: as §1
[18] = test system: TK-10; test: Antiproliferative activity against human TK-10 cells assessed as cell growth inhibition at 10 uM incubated for 48 hrs by SRB assay relative to control; type: functional; details: read-out: GI; procedure, shortened: as §2
[19] = test system: Hs-578T; test: Antiproliferative activity against human Hs-578T cells assessed as cell growth inhibition at 10 uM incubated for 48 hrs by SRB assay relative to control; type: functional; details: read-out: GI; procedure, shortened: as §1
[20] = test system: NCI-H226; test: Antiproliferative activity against human NCI-H226 cells assessed as cell growth inhibition at 10 uM incubated for 48 hrs by SRB assay relative to control; type: functional; details: read-out: GI; procedure, shortened: as §1
[21] = test system: HOP-92; test: Antiproliferative activity against human HOP-92 cells assessed as cell growth inhibition at 10 uM incubated for 48 hrs by SRB assay relative to control; type: functional; details: read-out: GI; procedure, shortened: as §1
[22] = test system: HL-60(TB); test: Antiproliferative activity against human HL-60(TB) cells assessed as cell growth inhibition at 10 uM incubated for 48 hrs by SRB assay relative to control; type: functional; details: read-out: GI
Procedure, shortened: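 Cells were plated at […] cells/well and preincubated 24 h at 37°C, 5% CO2, with time-zero plates TCA-fixed. Compound was diluted from DMSO stock in medium with 50 µg/mL gentamicin, then exposed for 48 h. Settled suspension cells were fixed with 80% TCA (final 16%), stained with 0.4% SRB and solubilized in 10 mM Trizma, A515. Growth was taken relative to Tz and control.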

[23] = test system: CCRF-CEM; test: Antiproliferative activity against human CCRF-CEM cells assessed as cell growth inhibition at 10 uM incubated for 48 hrs by SRB assay relative to control; type: functional; details: read-out: GI; procedure, shortened: as §1
[24] = Cytotoxicity against human MCF-10A cells assessed as cell growth inhibition incubated for 72 hrs by MTT assay
[25] = test system: MDA-MB-468; test: Cytotoxicity against human MDA-MB-468 cells assessed as cell growth inhibition incubated for 72 hrs by MTT assay; type: functional, cell-based; details: MDA-MB-468, 72 h
[26] = test system: T47D; test: Cytotoxicity against human T47D cells assessed as cell growth inhibition incubated for 72 hrs by MTT assay; type: functional, cell-based
[27] = Selectivity index, ratio of IC50 for human MCF-10A cells to IC50 for human MDA-MB-468 cells; details: MCF-10A cells versus MDA-MB-468 cells
[28] = Selectivity index, ratio of IC50 for human MCF-10A cells to IC50 for human T47D cells; details: MCF-10A cells versus T47D cells
[29] = biological target: Vascular endothelial growth factor receptor 2 (Homo sapiens, UniProt P35968); test: Inhibition of VEGFR-2 (unknown origin) incubated for 45 mins by Kinase-Glo Max assay
Vascular endothelial growth factor receptor 2, sequence (P35968 whole entry): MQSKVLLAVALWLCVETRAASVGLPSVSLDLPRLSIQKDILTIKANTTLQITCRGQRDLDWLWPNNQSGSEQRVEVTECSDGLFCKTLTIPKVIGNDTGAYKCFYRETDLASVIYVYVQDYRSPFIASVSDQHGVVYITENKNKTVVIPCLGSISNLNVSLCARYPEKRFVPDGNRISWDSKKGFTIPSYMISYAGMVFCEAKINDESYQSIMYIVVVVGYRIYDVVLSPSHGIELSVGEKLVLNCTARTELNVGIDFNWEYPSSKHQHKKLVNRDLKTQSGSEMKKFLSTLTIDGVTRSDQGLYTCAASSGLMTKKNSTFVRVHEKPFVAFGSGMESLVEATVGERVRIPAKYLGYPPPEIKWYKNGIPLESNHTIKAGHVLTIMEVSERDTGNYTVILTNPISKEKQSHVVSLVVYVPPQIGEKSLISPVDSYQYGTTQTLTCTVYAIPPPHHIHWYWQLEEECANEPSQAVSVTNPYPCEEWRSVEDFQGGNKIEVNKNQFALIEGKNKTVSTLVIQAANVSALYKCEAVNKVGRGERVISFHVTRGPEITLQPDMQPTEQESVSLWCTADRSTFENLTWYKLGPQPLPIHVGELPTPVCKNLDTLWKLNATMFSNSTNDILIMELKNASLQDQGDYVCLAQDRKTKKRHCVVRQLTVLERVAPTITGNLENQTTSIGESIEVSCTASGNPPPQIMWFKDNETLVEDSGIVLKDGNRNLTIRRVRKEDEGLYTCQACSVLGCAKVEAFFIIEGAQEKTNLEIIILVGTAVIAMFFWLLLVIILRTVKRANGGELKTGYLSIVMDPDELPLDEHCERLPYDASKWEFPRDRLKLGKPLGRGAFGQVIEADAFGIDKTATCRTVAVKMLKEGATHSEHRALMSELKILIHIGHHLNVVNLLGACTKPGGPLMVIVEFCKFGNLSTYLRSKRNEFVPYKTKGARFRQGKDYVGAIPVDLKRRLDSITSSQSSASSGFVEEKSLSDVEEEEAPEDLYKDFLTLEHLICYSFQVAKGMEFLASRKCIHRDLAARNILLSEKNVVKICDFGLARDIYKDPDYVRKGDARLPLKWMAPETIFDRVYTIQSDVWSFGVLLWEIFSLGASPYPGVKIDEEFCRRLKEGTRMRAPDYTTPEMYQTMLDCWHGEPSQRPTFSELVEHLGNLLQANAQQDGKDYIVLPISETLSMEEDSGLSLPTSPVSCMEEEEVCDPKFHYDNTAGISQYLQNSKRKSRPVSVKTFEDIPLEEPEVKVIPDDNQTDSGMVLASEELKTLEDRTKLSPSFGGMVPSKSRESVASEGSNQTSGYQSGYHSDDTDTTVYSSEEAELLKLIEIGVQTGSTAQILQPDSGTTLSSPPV

[30] = test system: HUVEC; test: Antiangiogenic activity against HUVEC cells assessed as wound closure at IC50 incubated for 72 hrs by wound healing assay (reference value: 98.518 %); type: functional, Homo sapiens
[31] = test system: MDA-MB-468; test: Induction of apoptosis in human MDA-MB-468 cells assessed as necrotic cells at IC50 incubated for 24 hrs by Annexin V/PI staining based flow cytometry (reference value: 1.59 %); type: functional
[32] = test system: MDA-MB-468; test: Induction of apoptosis in human MDA-MB-468 cells assessed as fold increase in total apoptotic cells at IC50 incubated for 24 hrs by Annexin V/PI staining based flow cytometry relative to control; type: functional

| Compound | inhibition of growth at 10 µM [1] | inhibition of growth at 10 µM [2] | inhibition of growth at 10 µM [3] | inhibition of growth at 10 µM [4] | inhibition of growth at 10 µM [5] | inhibition of growth at 10 µM [6] | inhibition of growth at 10 µM [7] | inhibition of growth at 10 µM [8] | inhibition of growth at 10 µM [9] | inhibition of growth at 10 µM [10] | inhibition of growth at 10 µM [11] | inhibition of growth at 10 µM [12] | inhibition of growth at 10 µM [13] | inhibition of growth at 10 µM [14] | inhibition of growth at 10 µM [15] | inhibition of growth at 10 µM [16] | inhibition of growth at 10 µM [17] | inhibition of growth at 10 µM [18] | inhibition of growth at 10 µM [19] | inhibition of growth at 10 µM [20] | further results |
| --- | --- | --- | --- | --- | --- | --- | --- | --- | --- | --- | --- | --- | --- | --- | --- | --- | --- | --- | --- | --- | --- |
| Cc1nc2c(cnn2-c2ccccc2)c(=O)n1-c1ccc(NC(=O)c2ccccc2)cc1 | < 15% | 20.7% | 25.2% | 24.7% | < 15% | 46.5% | 19.8% | < 15% | 23.6% | < 15% | < 15% | 76.2% | 46.9% | 16.8% | 19% | < 15% | 18.9% | 18.6% | 28.9% | 44.7% | inhibition of growth at 10 µM [21]: 29.2%; inhibition of growth at 10 µM [22]: 18.5%; inhibition of growth at 10 µM [23]: 49.5%; IC50 at 72 h [24]: 55.5 µM; IC50 [25]: 27 µM; IC50 [26]: 35.5 µM; selectivity ratio [27]: 2.05; selectivity ratio [28]: 1.56; IC50 [29]: 0.178 µM |
| Cc1ccc(C(=O)Nc2ccc(-n3c(C)nc4c(cnn4-c4ccccc4)c3=O)cc2)cc1 | < 15% | 28.8% | 28.8% | 22.5% | < 15% | 49.4% | 18.6% | < 15% | 26.8% | 21.7% | 19.3% | 93% | 58% | < 15% | < 15% | < 15% | < 15% | 17.7% | 15.2% | 45.2% | inhibition of growth at 10 µM [21]: < 15%; inhibition of growth at 10 µM [22]: 48.6%; inhibition of growth at 10 µM [23]: 53.7%; IC50 at 72 h [24]: 58.2 µM; IC50 [25]: 16 µM; selectivity ratio [27]: 3.63; IC50 [29]: 0.261 µM |
| Cc1nc2c(cnn2-c2ccccc2)c(=O)n1-c1ccc(NC(=O)c2ccc(F)cc2)cc1 | < 15% | 36.1% | 36.5% | 35.9% | 23.5% | 60.4% | < 15% | 18.9% | 37.1% | 22.1% | 16.2% | > 100% | 68.2% | < 15% | < 15% | < 15% | 20.9% | 29% | 21.3% | 43.8% | inhibition of growth at 10 µM [21]: < 15%; inhibition of growth at 10 µM [22]: 57.5%; inhibition of growth at 10 µM [23]: 65.2%; IC50 at 72 h [24]: 22.8 µM; IC50 [25]: 3.34 µM; IC50 [26]: 4.79 µM; selectivity ratio [27]: 6.81; selectivity ratio [28]: 4.75; IC50 [29]: 0.063 µM; Activity [30]: 75.555%; Activity [31]: 4.94%; fold change (FC) [32]: 18.98 |
| Cc1nc2c(cnn2-c2ccccc2)c(=O)n1-c1ccc(NC(=O)c2ccc(Cl)cc2)cc1 | < 15% | 32.3% | 28% | 19.2% | 17.3% | 45.9% | < 15% | < 15% | 24.6% | 26.1% | 17.1% | 80.3% | 53.9% | 17.4% | < 15% | < 15% | < 15% | 19.9% | 20.1% | 49.1% | inhibition of growth at 10 µM [21]: 37.8%; inhibition of growth at 10 µM [22]: 48.1%; inhibition of growth at 10 µM [23]: 25.3%; IC50 at 72 h [24]: 34.6 µM; IC50 [25]: 10.7 µM; IC50 [26]: 20.1 µM; selectivity ratio [27]: 3.24; selectivity ratio [28]: 1.72; IC50 [29]: 0.2 µM |
